≈ marks a conversion by molar mass, not a printed value.

Tested on in one data set: not listed separately
Briefly: Cytotoxicity against human Fem-X cells assessed as cell survival after 72 hrs by MTT assay. It is filed as functional, cell-based.
Settings: not given
The method in brief:
(§1)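 Cells seeded (HeLa 2000, MDA-MB-453 3000, others 5000 per well), treated 24 h later (K562 after 2 h). Five double-diluted final concentrations, 200–12.5 μM, from 10 mM DMSO stocks, in RPMI-1640 with 10% FBS, pH 7.2, 72 h. MTT 4 h at 37 °C, SDS added, A570 read next day. Survival relative to medium control; IC50 from survival curves; triplicate; cisplatin positive control.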
On the technique in general: Tetrazolium assays rely on reduction of a dye to a coloured formazan, in cell work by metabolically active cells.
On to `CSCC[C@H](NC1=CC(=O)C=C(C(C)(C)C)C1=O)C(=O)O`, for which the IC50 (commonly the concentration at which inhibition is half-maximal) turned out to be 34.8 µM.
`CC(C)(C)C1=CC(=O)C(N2CCC[C@H]2C(=O)O)=CC1=O`: the IC50 was found to be 87.3 µM.

A further data set relates to Staphylococcus aureus. Briefly: Antibacterial activity against Staphylococcus aureus ATCC 6538 after 24 hrs by microbroth double dilution method. The data set is classed as functional. The settings on record: ATCC 6538, 24 h. The method in brief:
(§2)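 Microbroth double dilution in Mueller Hinton broth; compound stock 10 mg/mL in DMSO serially halved across rows. Wells inoculated with 10 μL culture at 10^6 cells/mL, incubated 37 °C for 24 h. Amikacin row as positive control, DMSO row as negative control. MIC taken as lowest concentration inhibiting bacterial growth.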
Regarding `CSCC[C@H](NC1=CC(=O)C=C(C(C)(C)C)C1=O)C(=O)O`, the MIC – broadly, the lowest concentration that inhibits growth of the organism – amounted to 1010 µM (≈ 313 µg/mL).
As for `CC(C)(C)C1=CC(=O)C(N2CCC[C@H]2C(=O)O)=CC1=O`, the lowest concentration to inhibit growth (MIC) was 567 µM (≈ 157 µg/mL).

Another data set relates to Salmonella enterica. Kind of data set: Antibacterial activity against Salmonella enterica ATCC 13076 after 24 hrs by microbroth double dilution method. It is filed as functional. The settings on record: ATCC 13076, 24 h. The method in brief:
as §2
`CSCC[C@H](NC1=CC(=O)C=C(C(C)(C)C)C1=O)C(=O)O` yielded an MIC of 2010 µM (≈ 626 µg/mL).
For the molecule `CC(C)(C)C1=CC(=O)C(N2CCC[C@H]2C(=O)O)=CC1=O`, the MIC was determined as 2260 µM (≈ 626 µg/mL).

Another data set deals with Escherichia coli. Kind of data set: Antibacterial activity against Escherichia coli ATCC 25922 after 24 hrs by microbroth double dilution method. It is filed as functional. The settings on record: ATCC 25922, 24 h. An outline of the steps: as §2
For orientation: Broth dilution looks for growth in wells or tubes with falling amounts of substance.
For `CSCC[C@H](NC1=CC(=O)C=C(C(C)(C)C)C1=O)C(=O)O`, the minimal inhibitory concentration (MIC) amounted to 1010 µM (≈ 313 µg/mL).
On the same count and under the same terms, next, `CC(C)(C)C1=CC(=O)C(N2CCC[C@H]2C(=O)O)=CC1=O`: 567 µM (≈ 157 µg/mL).

The next data set has as its system Clostridium sporogenes. Briefly: Antibacterial activity against Clostridium sporogenes ATCC 19404 after 24 hrs by microbroth double dilution method. It is filed as functional. The settings on record: ATCC 19404, 24 h. The method in brief:
as §2
In the case of `CSCC[C@H](NC1=CC(=O)C=C(C(C)(C)C)C1=O)C(=O)O`, the minimal inhibitory concentration (MIC) was determined as 2010 µM (≈ 626 µg/mL).
Same read-out and setting: next, `CC(C)(C)C1=CC(=O)C(N2CCC[C@H]2C(=O)O)=CC1=O`: 2260 µM (≈ 626 µg/mL).

The subject of another data set is Aspergillus brasiliensis. Kind of data set: Antifungal activity against Aspergillus brasiliensis ATCC 16404 after 24 hrs by microbroth double dilution method. It is filed as functional. The following applies: ATCC 16404, 24 h.
`CSCC[C@H](NC1=CC(=O)C=C(C(C)(C)C)C1=O)C(=O)O`: the minimum inhibitory concentration (MIC) stood at 2010 µM (≈ 626 µg/mL).
`CC(C)(C)C1=CC(=O)C(N2CCC[C@H]2C(=O)O)=CC1=O` displayed an MIC of 2260 µM (≈ 626 µg/mL).

Another data set relates to Micrococcus flavus. Kind of data set: Antibacterial activity against Micrococcus flavus ATCC 10240 after 24 hrs by microbroth double dilution method. The data set is classed as functional. The settings on record: ATCC 10240, 24 h. The method in brief: as §2
`CSCC[C@H](NC1=CC(=O)C=C(C(C)(C)C)C1=O)C(=O)O` showed an MIC of 2010 µM (≈ 626 µg/mL).
`CC(C)(C)C1=CC(=O)C(N2CCC[C@H]2C(=O)O)=CC1=O`: it took 2260 µM (≈ 626 µg/mL) to inhibit growth (MIC).

The subject of a further data set is Pseudomonas aeruginosa. Briefly: Antibacterial activity against Pseudomonas aeruginosa ATCC 9027 after 24 hrs by microbroth double dilution method. It is filed as functional. The following applies: ATCC 9027, 24 h. An outline of the steps:
as §2
`CSCC[C@H](NC1=CC(=O)C=C(C(C)(C)C)C1=O)C(=O)O` came in with an MIC of 2010 µM (≈ 626 µg/mL).
The molecule `CC(C)(C)C1=CC(=O)C(N2CCC[C@H]2C(=O)O)=CC1=O` displayed an MIC of 2260 µM (≈ 626 µg/mL).

Another data set deals with Artemia salina. Briefly: Cytotoxicity in Brine shrimp assessed as nauplii mortality after 24 hrs. The data set is classed as organism-based. The settings on record: in vivo. The method in brief:
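Artemia salina eggs hatched in aerated tap water with dried yeast at 18–20 °C under illumination for 48 h, and freshly hatched nauplii were used. Compounds in DMSO (0.01–1 mg) were added to 950 µL artificial seawater containing 10–20 nauplii, with 5% final DMSO. After 24 h under illumination at room temperature, dead and surviving nauplii were counted and statistically analysed.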
In the case of `CSCC[C@H](NC1=CC(=O)C=C(C(C)(C)C)C1=O)C(=O)O`, the LC50 – broadly, the concentration lethal to half of the exposed cells or organisms – amounted to 360.2 ppm.
On to `CC(C)(C)C1=CC(=O)C(N2CCC[C@H]2C(=O)O)=CC1=O`, for which the median lethal concentration (LC50) is on record as 883.4 ppm.

For the next data set, the system named is Proteus hauseri. Kind of data set: Antibacterial activity against Proteus hauseri ATCC 13315 after 24 hrs by microbroth double dilution method. It is filed as functional. The following applies: ATCC 13315, 24 h. The method in brief:
as §2
In turn, `CSCC[C@H](NC1=CC(=O)C=C(C(C)(C)C)C1=O)C(=O)O` returned an MIC of 2010 µM (≈ 626 µg/mL).
On to `CC(C)(C)C1=CC(=O)C(N2CCC[C@H]2C(=O)O)=CC1=O`, for which inhibition of growth (MIC) required 2260 µM (≈ 626 µg/mL).

In a further data set the test system is Candida albicans. Kind of data set: Antifungal activity against Candida albicans ATCC 10231 after 24 hrs by microbroth double dilution method. The settings on record: ATCC 10231, 24 h. The data set is classed as functional.
Molecule `CSCC[C@H](NC1=CC(=O)C=C(C(C)(C)C)C1=O)C(=O)O` registered an MIC of 505 µM (≈ 157 µg/mL).
For `CC(C)(C)C1=CC(=O)C(N2CCC[C@H]2C(=O)O)=CC1=O`, the MIC stood at 567 µM (≈ 157 µg/mL).

Another data set deals with Micrococcus luteus. Briefly: Antibacterial activity against Micrococcus luteus ATCC 4698 after 24 hrs by microbroth double dilution method. The data set is classed as functional. The following applies: ATCC 4698, 24 h. The method in brief:
as §2
Turning to `CSCC[C@H](NC1=CC(=O)C=C(C(C)(C)C)C1=O)C(=O)O`, the MIC worked out at 505 µM (≈ 157 µg/mL).
Molecule `CC(C)(C)C1=CC(=O)C(N2CCC[C@H]2C(=O)O)=CC1=O` registered a minimal inhibitory concentration (MIC) of 567 µM (≈ 157 µg/mL).

Another data set concerns MDA-MB-453. Kind of data set: Cytotoxicity against human MDA-MB-453 cells assessed as cell survival after 72 hrs by MTT assay. The data set is classed as functional, cell-based. The settings on record: MDA-MB-453, 72 h. The method in brief:
as §1
For the molecule `CSCC[C@H](NC1=CC(=O)C=C(C(C)(C)C)C1=O)C(=O)O`, the IC50 came to 151 µM.
For `CC(C)(C)C1=CC(=O)C(N2CCC[C@H]2C(=O)O)=CC1=O`, the IC50 is 67.2 µM.

In another data set the test system is HeLa. Kind of data set: Cytotoxicity against human HeLa cells assessed as cell survival after 72 hrs by MTT assay. The data set is classed as functional, cell-based.
Settings: not given
An outline of the steps:
as §1
As for `CSCC[C@H](NC1=CC(=O)C=C(C(C)(C)C)C1=O)C(=O)O`, the half-inhibitory concentration (IC50) was 77.4 µM.
As for `CC(C)(C)C1=CC(=O)C(N2CCC[C@H]2C(=O)O)=CC1=O`, the IC50 turned out to be 44.9 µM.

The next data set concerns MRC5. Kind of data set: Cytotoxicity against human MRC5 cells assessed as cell survival after 72 hrs by MTT assay. The data set is classed as cell-based. The following applies: MRC5, 72 h. An outline of the steps:
as §1
Regarding `CSCC[C@H](NC1=CC(=O)C=C(C(C)(C)C)C1=O)C(=O)O`, the half-inhibitory concentration (IC50) is over 200 µM.
In the case of `CC(C)(C)C1=CC(=O)C(N2CCC[C@H]2C(=O)O)=CC1=O`, the IC50 is over 200 µM.

The test system of another data set is Bacillus subtilis. Briefly: Antibacterial activity against Bacillus subtilis ATCC 6633 after 24 hrs by microbroth double dilution method. The following applies: ATCC 6633, 24 h. The data set is classed as functional. An outline of the steps:
as §2
`CSCC[C@H](NC1=CC(=O)C=C(C(C)(C)C)C1=O)C(=O)O` showed an MIC of 2010 µM (≈ 626 µg/mL).
Still for that read-out and setting: under `CC(C)(C)C1=CC(=O)C(N2CCC[C@H]2C(=O)O)=CC1=O` stands 1130 µM (≈ 313 µg/mL).

The test system of another data set is K562. Briefly: Cytotoxicity against human K562 cells assessed as cell survival after 72 hrs by MTT assay. The following applies: K562, 72 h. It is filed as functional, cell-based. The method in brief: as §1
As for `CSCC[C@H](NC1=CC(=O)C=C(C(C)(C)C)C1=O)C(=O)O`, the IC50 came out at 88.5 µM.
Consider `CC(C)(C)C1=CC(=O)C(N2CCC[C@H]2C(=O)O)=CC1=O`, for which the half-maximal inhibitory concentration (IC50) stood at 49.2 µM.

In the next data set the test system is A549. Briefly: Cytotoxicity against human A549 cells assessed as cell survival after 72 hrs by MTT assay. It is filed as functional, cell-based. The settings on record: A549, 72 h. An outline of the steps: as §1
For the molecule `CSCC[C@H](NC1=CC(=O)C=C(C(C)(C)C)C1=O)C(=O)O`, the IC50 is over 200 µM.
With `CC(C)(C)C1=CC(=O)C(N2CCC[C@H]2C(=O)O)=CC1=O`, the IC50 was determined as 186 µM.

For the next data set, the system named is Kocuria rhizophila. Kind of data set: Antibacterial activity against Kocuria rhizophila ATCC 9341 after 24 hrs by microbroth double dilution method. It is filed as functional. The settings on record: ATCC 9341, 24 h. The method in brief: as §2
Molecule `CSCC[C@H](NC1=CC(=O)C=C(C(C)(C)C)C1=O)C(=O)O` showed an MIC of 2010 µM (≈ 626 µg/mL).
In turn, `CC(C)(C)C1=CC(=O)C(N2CCC[C@H]2C(=O)O)=CC1=O` yielded an MIC of 2260 µM (≈ 626 µg/mL).

Another data set relates to Saccharomyces cerevisiae. Briefly: Antifungal activity against Saccharomyces cerevisiae ATCC 9763 after 24 hrs by microbroth double dilution method. It is filed as functional. The settings on record: ATCC 9763, 24 h.
In turn, `CSCC[C@H](NC1=CC(=O)C=C(C(C)(C)C)C1=O)C(=O)O` registered a minimum inhibitory concentration (MIC) of 505 µM (≈ 157 µg/mL).
In turn, `CC(C)(C)C1=CC(=O)C(N2CCC[C@H]2C(=O)O)=CC1=O` gave an MIC of 567 µM (≈ 157 µg/mL).

(Values after ChEMBL document CHEMBL3627646, “Synthesis and biological activity of amino acid derivatives of avarone and its model compound” (Bioorg Med Chem, 2015).)
